Source: ChEMBL document CHEMBL4371012, “Development of Macrocyclic Peptides Containing Epoxyketone with Oral Availability as Proteasome Inhibitors” (J Med Chem, 2018)
Activity calls are given as the source filed them. No cut-off for these calls is given here.

Assays:
[1] = target: T1, Proteasome Macropain subunit MB1 (Homo sapiens, UniProt P28074); assay: Inhibition of human 20S proteasome chymotrypsin-like activity using Suc-Leu-Leu-Val-Tyr-AMC as substrate pretreated for 15 mins followed by substrate addition by fluorescence assay
T1 sequence (P28074 whole entry): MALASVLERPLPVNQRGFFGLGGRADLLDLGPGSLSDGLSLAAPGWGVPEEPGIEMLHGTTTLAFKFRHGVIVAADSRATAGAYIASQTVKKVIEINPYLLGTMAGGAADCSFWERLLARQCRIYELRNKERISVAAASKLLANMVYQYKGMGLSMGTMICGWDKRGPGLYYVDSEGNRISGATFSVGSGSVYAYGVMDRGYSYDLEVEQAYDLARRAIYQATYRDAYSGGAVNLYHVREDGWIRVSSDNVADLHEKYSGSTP

RPMI-8226 = assay: Antiproliferative activity against human RPMI8226 cells after 72 hrs by MTS assay; format: functional, cell-based; conditions: RPMI-8226, 72 h
MM1.S = assay: Antiproliferative activity against human MM1S cells after 72 hrs by MTS assay; format: functional, cell-based
MV4-11 = assay: Antiproliferative activity against human MV4-11 cells after 72 hrs by MTS assay; format: functional, cell-based; conditions: MV4-11, 72 h
[2] = Metabolic stability in mouse liver microsomes assessed as parent compound remaining at 100 uM after 5 mins by LC-MS/MS analysis; format: ADME, Microsome; conditions: read-out: Stability
[3] = Metabolic stability in mouse liver microsomes assessed as parent compound remaining at 100 uM after 30 mins by LC-MS/MS analysis; format: ADME, Microsome; conditions: read-out: Stability
Outline: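 After the microsomal incubation, the clear supernatant was analysed by ESI LC-MS. The read-out was the relative peak area of each parent compound.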

Mus musculus [4] = assay: In vivo inhibition of 20S proteasome chymotrypsin-like activity in Balb/c mouse blood at 30 mg/kg, po measured at 2 to 24 hrs post dose using LLVY-AMC as substrate by fluorescence assay; format: functional, organism-based
Outline: (§1)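 BALB/c mice dosed orally in 0.5% CMC-Na vehicle. Blood was sampled at 2 and 24 h after dosing for proteasome chymotrypsin-like activity.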

[5] = Clearance in ICR mouse at 5 mg/kg, iv by LC-MS/MS analysis; format: ADME, organism-based; conditions: in vivo
[6] = Volume of distribution at steady state in ICR mouse at 5 mg/kg, iv by LC-MS/MS analysis; format: ADME, organism-based; conditions: in vivo, read-out: Vdss
[7] = Half life in ICR mouse at 5 mg/kg, iv by LC-MS/MS analysis; format: ADME, organism-based; conditions: in vivo
[8] = AUC (0 to t) in ICR mouse at 5 mg/kg, iv after 1 hr by LC-MS/MS analysis; format: ADME, organism-based; parameters: time < 1 hr, dose 5 mg/kg, route intravenous; conditions: in vivo
[9] = Cmax in ICR mouse at 25 mg/kg, po via gavage by LC-MS/MS analysis; format: ADME, organism-based; parameters: dose 25 mg/kg, route oral; conditions: in vivo
[10] = Tmax in ICR mouse at 25 mg/kg, po via gavage by LC-MS/MS analysis; format: ADME, organism-based; conditions: in vivo
[11] = AUC (0 to t) in ICR mouse at 25 mg/kg, po via gavage after 1 hr by LC-MS/MS analysis; format: ADME, organism-based; parameters: time < 1 hr, dose 25 mg/kg, route oral; conditions: in vivo
[12] = Oral bioavailability in ICR mouse at 25 mg/kg via gavage by LC-MS/MS analysis; format: ADME, organism-based; conditions: in vivo
[13] = Apparent permeability from apical to basolateral side in human Caco2 cells measured at 90 mins time interval by LC-MS/MS analysis; conditions: Caco-2
[14] = Apparent permeability from basolateral to apical side in human Caco2 cells measured at 90 mins time interval by LC-MS/MS analysis; conditions: Caco-2
[15] = Efflux ratio of apparent permeability in human Caco2 cells measured at 90 mins time interval by LC-MS/MS analysis; conditions: Caco-2
Mus musculus [16] = assay: In vivo inhibition of 20S proteasome chymotrypsin-like activity in Balb/c mouse blood at 100 mg/kg, po measured at 2 to 24 hrs post dose using LLVY-AMC as substrate by fluorescence assay; format: functional, organism-based; outline: as §1

Row | Structure (SMILES) | IC50 [1] [nM] | IC50 (RPMI-8226) [nM] | IC50 (MM1.S) [nM] | IC50 (MV4-11) [nM] | further results
1 | COC[C@@H]1NC(=O)c2ccccc2OCCCCOC[C@@H](C(=O)N[C@@H](Cc2ccccc2)C(=O)[C@@]2(C)CO2)NC1=O | 36 | > 100 | 65 | 49 | –
2 | COC[C@@H]1NC(=O)c2cccc(OC)c2OCCCCCCOC[C@@H](C(=O)N[C@@H](Cc2ccccc2)C(=O)[C@@]2(C)CO2)NC1=O | 4 | 5 | 3 | 6 | remaining at 5 min, 100 µM [2]: < 5%
3 | COC[C@H](NC(=O)c1cnc(C)s1)C(=O)N[C@@H](COC)C(=O)N[C@@H](Cc1ccccc1)C(=O)[C@@]1(C)CO1 [OPROZOMIB] | – | 19 | 9 | 28 | remaining at 0.5 h, 100 µM [3]: 60%; inhibition (Mus musculus [4]): Active; clearance [5]: 164 mL/min/kg; Vd [6]: 0.51 L/kg; half-life [7]: 2.4 min; AUC(0-t) at 1 h [8]: 506 ng·h/mL; Cmax [9]: 261 ng/mL; Tmax [10]: 13.2 min; AUC(0-t) at 1 h [11]: 142 ng·h/mL; bioavailability [12]: 5.61%
4 | COC[C@@H]1NC(=O)c2ccc(Cl)cc2OCCCCCCOC[C@@H](C(=O)N[C@@H](Cc2ccccc2)C(=O)[C@@]2(C)CO2)NC1=O | 100 | > 100 | 43 | 26 | –
5 | COC[C@@H]1NC(=O)c2cccnc2OCCCCCCOC[C@@H](C(=O)N[C@@H](Cc2ccccc2)C(=O)[C@@]2(C)CO2)NC1=O | 232 | – | – | – | –
6 | COC[C@@H]1NC(=O)c2ccccc2OCCCCCOC[C@@H](C(=O)N[C@@H](Cc2ccccc2)C(=O)[C@@]2(C)CO2)NC1=O | 21 | 74 | 29 | 13 | –
7 | COC[C@@H]1NC(=O)c2cccn2CCCCCCOC[C@@H](C(=O)N[C@@H](Cc2ccccc2)C(=O)[C@@]2(C)CO2)NC1=O | 14 | 13 | 4 | 11 | remaining at 5 min, 100 µM [2]: < 5%
8 | COCCc1ccc(OCC(O)CNC(C)C)cc1 (centres undefined) [METOPROLOL] | – | – | – | – | Papp A→B at 1.5 h [13]: 35.2 ×10⁻⁶ cm/s; Papp B→A at 1.5 h [14]: 25.9 ×10⁻⁶ cm/s; efflux ratio at 1.5 h [15]: 0.74
9 | COC[C@@H]1NC(=O)c2ccccc2OCCOCCOC[C@@H](C(=O)N[C@@H](Cc2ccccc2)C(=O)[C@@]2(C)CO2)NC1=O | 116 | 55 | 12 | 33 | –
10 | COC[C@@H]1NC(=O)c2ncccc2OCCCCCCOC[C@@H](C(=O)N[C@@H](Cc2ccccc2)C(=O)[C@@]2(C)CO2)NC1=O | 248 | > 100 | 37 | – | –
11 | COC[C@@H]1NC(=O)c2sc(C)nc2OCCCCCCOC[C@@H](C(=O)N[C@@H](Cc2ccccc2)C(=O)[C@@]2(C)CO2)NC1=O | 392 | > 100 | 65 | 36 | –
12 | COC[C@@H]1NC(=O)c2ccc(OC)cc2OCCCCCCOC[C@@H](C(=O)N[C@@H](Cc2ccccc2)C(=O)[C@@]2(C)CO2)NC1=O | 253 | > 100 | 43 | – | –
13 | COC[C@@H]1NC(=O)c2ccnn2CCCCCCOC[C@@H](C(=O)N[C@@H](Cc2ccccc2)C(=O)[C@@]2(C)CO2)NC1=O | 16 | 2 | 3 | 2 | remaining at 0.5 h, 100 µM [3]: 75%; inhibition (Mus musculus [4]): Active; clearance [5]: 107 mL/min/kg; Vd [6]: 0.48 L/kg; half-life [7]: 6 min; AUC(0-t) at 1 h [8]: 784 ng·h/mL; Cmax [9]: 325 ng/mL; Tmax [10]: 4.8 min; AUC(0-t) at 1 h [11]: 141 ng·h/mL; bioavailability [12]: 3.72%
14 | COC[C@@H]1NC(=O)c2ccccc2OCCCCCCOC[C@@H](C(=O)N[C@@H](Cc2ccccc2)C(=O)[C@@]2(C)CO2)NC1=O | 54 | > 100 | 58 | 36 | remaining at 5 min, 100 µM [2]: < 5%; inhibition (Mus musculus [16]): Active; inhibition (Mus musculus [4]): inactive; clearance [5]: 67.2 mL/min/kg; Vd [6]: 0.62 L/kg; half-life [7]: 9.6 min; AUC(0-t) at 1 h [8]: 1240 ng·h/mL; Cmax [9]: 519 ng/mL; Tmax [10]: 4.8 min; AUC(0-t) at 1 h [11]: 133 ng·h/mL; bioavailability [12]: 2.15%
15 | COC[C@@H]1NC(=O)[C@@H]2CCCN2C(=O)CCCCCOC[C@@H](C(=O)N[C@@H](Cc2ccccc2)C(=O)[C@@]2(C)CO2)NC1=O | 352 | 350 | 172 | 421 | –
16 | COC[C@@H]1NC(=O)c2ccc(C)cc2OCCCCCCOC[C@@H](C(=O)N[C@@H](Cc2ccccc2)C(=O)[C@@]2(C)CO2)NC1=O | 162 | > 100 | 53 | – | –

Row | Structure (SMILES) | IC50 [1] [nM] | IC50 (RPMI-8226) [nM] | IC50 (MM1.S) [nM] | IC50 (MV4-11) [nM] | further results
17 | COC[C@@H]1NC(=O)c2ccnn2CCCCCCCOC[C@@H](C(=O)N[C@@H](Cc2ccccc2)C(=O)[C@@]2(C)CO2)NC1=O | 25 | 5 | 2 | 5 | –
18 | COC[C@@H]1NC(=O)c2ccccc2OCCCCCCC[C@@H](C(=O)N[C@@H](Cc2ccccc2)C(=O)[C@@]2(C)CO2)NC1=O | 14 | 73 | 32 | 66 | –
19 | COC[C@@H]1NC(=O)c2nccn2CCCCCCCOC[C@@H](C(=O)N[C@@H](Cc2ccccc2)C(=O)[C@@]2(C)CO2)NC1=O | 37 | 5 | 2 | 5 | –
20 | COC[C@@H]1NC(=O)c2ccc(F)cc2OCCCCCCOC[C@@H](C(=O)N[C@@H](Cc2ccccc2)C(=O)[C@@]2(C)CO2)NC1=O | 205 | > 100 | 69 | – | –
21 | COC[C@@H]1NC(=O)c2ccccc2OCCCCCCCCCOC[C@@H](C(=O)N[C@@H](Cc2ccccc2)C(=O)[C@@]2(C)CO2)NC1=O | 460 | – | – | – | –
22 | COC[C@@H]1NC(=O)c2ccccc2OCCCCCCCC[C@@H](C(=O)N[C@@H](Cc2ccccc2)C(=O)[C@@]2(C)CO2)NC1=O | 35 | 120 | 137 | 72 | –
23 | COC[C@@H]1NC(=O)c2cccc(F)c2OCCCCCCOC[C@@H](C(=O)N[C@@H](Cc2ccccc2)C(=O)[C@@]2(C)CO2)NC1=O | 25 | 10 | 3 | 9 | –
24 | COC[C@@H]1NC(=O)c2cnn(C)c2CCCCCCOC[C@@H](C(=O)N[C@@H](Cc2ccccc2)C(=O)[C@@]2(C)CO2)NC1=O | 20 | 3 | 2 | 3 | remaining at 0.5 h, 100 µM [3]: 48%
25 | COC[C@@H]1NC(=O)c2ccccc2OCCCCCCCOC[C@@H](C(=O)N[C@@H](Cc2ccccc2)C(=O)[C@@]2(C)CO2)NC1=O | 63 | > 100 | 78 | 39 | –
26 | COC[C@@H]1NC(=O)c2cc(Cl)ccc2OCCCCCCOC[C@@H](C(=O)N[C@@H](Cc2ccccc2)C(=O)[C@@]2(C)CO2)NC1=O | 436 | – | – | – | remaining at 5 min, 100 µM [2]: < 5%
27 | COC[C@@H]1NC(=O)c2cnn(C)c2OCCCCCCOC[C@@H](C(=O)N[C@@H](Cc2ccccc2)C(=O)[C@@]2(C)CO2)NC1=O | 32 | 20 | 6 | 4 | remaining at 0.5 h, 100 µM [3]: 63%
28 | COC[C@@H]1NC(=O)c2sccc2OCCCCCCOC[C@@H](C(=O)N[C@@H](Cc2ccccc2)C(=O)[C@@]2(C)CO2)NC1=O | 257 | 128 | 63 | 131 | –
29 | COC[C@@H]1NC(=O)c2cccc(c2)OCCCCCCCCOC[C@@H](C(=O)N[C@@H](Cc2ccccc2)C(=O)[C@@]2(C)CO2)NC1=O | 51 | 32 | 11 | – | –
30 | COC[C@@H]1NC(=O)c2ccccc2OCCOCCOCCOC[C@@H](C(=O)N[C@@H](Cc2ccccc2)C(=O)[C@@]2(C)CO2)NC1=O | 370 | 82 | 43 | 130 | –
31 | COC[C@@H]1NC(=O)c2ccccc2OCCCCCCCCOC[C@@H](C(=O)N[C@@H](Cc2ccccc2)C(=O)[C@@]2(C)CO2)NC1=O | 346 | – | – | – | –
32 | CC[C@H]1OC(=O)[C@H](C)[C@@H](O[C@H]2C[C@@](C)(OC)[C@@H](O)[C@H](C)O2)[C@H](C)[C@@H](O[C@@H]2O[C@H](C)C[C@H](N(C)C)[C@H]2O)[C@](C)(O)C[C@@H](C)C(=O)[C@H](C)[C@@H](O)[C@]1(C)O [ERYTHROMYCIN] | – | – | – | – | Papp A→B at 1.5 h [13]: < 0.19 ×10⁻⁶ cm/s; Papp B→A at 1.5 h [14]: 15.1 ×10⁻⁶ cm/s; efflux ratio at 1.5 h [15]: > 79.5
